Screens (PubChem BioAssay)
NR2E3 ag-1 = NR2E3 (human) agonism | 320,000 tested, 0.12% active | inhibition of corepressor binding, % at 4.78 µM | GST-NR2E3/biotin-RetCOR TR-FRET, 1536-well;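 active means percent inhibition above the cutoff of mean plus 3 SD of all tested compounds, set per screening campaign, cut at about 20% in these data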;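 further: 0% = DMSO wells and 100% = biotin wells as full block of FRET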
Target sequence (Q9Y5X4 whole entry, looked up): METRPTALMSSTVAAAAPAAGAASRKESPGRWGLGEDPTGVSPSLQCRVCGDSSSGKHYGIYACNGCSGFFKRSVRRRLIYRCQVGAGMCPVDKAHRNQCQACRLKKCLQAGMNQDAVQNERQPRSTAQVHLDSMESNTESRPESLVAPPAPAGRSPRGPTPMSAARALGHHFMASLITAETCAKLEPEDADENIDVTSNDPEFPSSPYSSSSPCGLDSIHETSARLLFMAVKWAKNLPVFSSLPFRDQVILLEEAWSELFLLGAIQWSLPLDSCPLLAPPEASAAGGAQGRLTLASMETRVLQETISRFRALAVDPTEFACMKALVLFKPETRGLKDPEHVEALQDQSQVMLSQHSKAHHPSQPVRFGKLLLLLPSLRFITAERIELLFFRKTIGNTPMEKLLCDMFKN
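Material: NR2E3–RetCOR corepressor complex | Quantity: 1.35 nM GST-tagged NR2E3 final | Schedule: 5 h at 4 °C | Replication: Singlicate compound wells | Reagent: RetCOR corepressor, biotinylated, 7 nM | Controls: Biotin wells as high control, 0.6% DMSO wells as low control | Signal: TR-FRET, Eu(K)-anti-GST donor, streptavidin-D2 acceptor, ex 340, em 617/671 nm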
JMJD2C inh = human JMJD2C demethylase inhibition; 330,000 tested, 0.069% active; GST-JMJD2C(1-420) H3K9me3 demethylation, DELFIA europium; inhibition, % at 2.35 µM;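 active means more than half of a compound's replicate wells show inhibition beyond 50%, single wells judged on their own value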;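 further: signal counts dimethyl H3K9 product captured on neutravidin plate; 0% = median of DMSO wells and 100% = 0.3 times that DMSO median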
NR2E3 ag-2 = agonists of human NR2E3 nuclear receptor | Q9Y5X4 | CHO-S Gal4-NCOR/VP16-NR2E3 two-hybrid, luciferase | 360,000 tested, 0.35% active | inhibition of corepressor binding, % at 3.98 µM;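 active means inhibition above the mean of all tested compounds plus 3 SD, cut at about 70% in these data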;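 further: 0% = DMSO with NR2E3 transfected cells and 100% = cells lacking NR2E3 construct; higher means lower luciferase signal from less NR2E3 corepressor binding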
Jurkat NFkB inh = lowers PMA/ionomycin-induced NF-kB signal in Jurkat cells; PMA/ionomycin-induced NF-kB luciferase reporter, luminescence; inhibition, % at 4 µM; 330,000 tested, 0.53% active; in the data active means inhibition above about 50%
697 NFkB inh = lowers PMA/ionomycin-induced NF-kB signal in 697 B cells | 697 B-cell NF-kB luciferase reporter, 16 h | inhibition, % at 4 µM | 330,000 tested, 0.33% active; in the data active means inhibition above about 35%
GalR3 antagonist = blocks the human galanin receptor 3; O60755; HEK293 GalR3-CNG cAMP membrane potential fluorescence; galR3 body fused to GalR1 C-terminus; inhibition, % at 3 µM; 360,000 tested, 0.44% active;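 active means inhibition above the screen-wide average plus 3 SD, cut at about 13% in these data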;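 further: forskolin and galanin both at EC90 stimulate the cells; cAMP rise reported by CNG channel membrane potential dye signal; 0% = forskolin plus galanin with DMSO and 100% = forskolin alone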
NR2E3 ag conf = NR2E3 agonism confirmed in two-hybrid assay | shares compounds with NR2E3 ag-2 | AID 624378 | 2,300 tested, 51% active | CHO-S mammalian two-hybrid NR2E3-NCOR, luciferase luminescence | inhibition, % at 3.98 µM;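 active means average inhibition above a cutoff equal to the mean inhibition of all tested compounds plus one SD, cut at about 70% in these data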;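 further: 0% = DMSO in NR2E3 cells and 100% = DMSO in cells lacking NR2E3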
VP16 counter = GAL4-VP16 reporter inhibition in NR2E3 agonist counterscreen. shares compounds with NR2E3 ag-2. CHO-S GAL4-VP16 luciferase reporter, luminescence. inhibition, % at 3.98 µM. 2,300 tested, 29% active;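 active means mean inhibition above a cutoff equal to the average over all tested compounds plus one standard deviation, cut at about 70% in these data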;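 further: luciferase from a UAS reporter driven by GAL4-VP16 transactivation; 0% = DMSO with VP16-transfected cells and 100% = DMSO with cells lacking VP16; higher means less reporter light so more repression of VP16 activity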
Numbers without * were called inactive; / = no result given. Most compounds without a hit are left out; they make up all but 1.5% or so of the library.

SMILES	NR2E3 ag-1	JMJD2C inh	NR2E3 ag-2	Jurkat NFkB inh	697 NFkB inh	GalR3 antagonist	NR2E3 ag conf	VP16 counter
COc1ccc2oc(C(=O)OCC(=O)N3CCN(c4ccccc4)CC3)c(C)c2c1	1	7	0	-6	15	-2	/	/
COc1ccc(NC2c3ccccc3C(=O)N2Cc2ccccc2Cl)cc1OC (configuration not stated)	-1	72	69	10	21	-5	71*	-8
CN(CC(=O)Nc1cccc(F)c1)C(=O)/C=C/c1ccc2ccccc2n1	2	43	9	4	-13	-5	/	/
O=NN(CCc1ccncc1)c1ccc(OCc2ccccc2)cc1	0	-1	86*	40	-18	3	95*	85*
O=C(CSc1nc2ccccc2o1)Nc1nc2ccc(Br)cc2s1	3	13	-66	-18	-15	-2	/	/
CN(Cc1nccs1)C(=O)c1cc(COc2cccc3cnccc23)on1	-2	-16	94*	19	-37	12	81*	76*
Cc1noc(C)c1S(=O)(=O)Nc1ccc(C(=O)N2CCN(c3ccc(Cl)cc3)CC2)cc1	-1	-35	65	1	-16	-7	86*	53
Cc1ccccc1NC(=O)c1cccc2nc3ccccc3nc12	0	-3	80*	10	-13	-3	96*	67
O=[N+]([O-])c1cc(Cl)ccc1Sc1cccc2cccnc12	-1	/	-3	20	10	-1	/	/
CC(C)CCNC(=O)c1ccc(-c2ccccc2)cc1	-2	-4	/	-56	-53	/	/	/
Cc1cc(C)n2nc(SCc3nnc(-c4ccccc4Br)o3)nc2n1	2	10	-13	-10	-23	2	/	/
Cc1cc(N2CCC(C)CC2)nc(-n2nc(C)cc2C)n1	2	0	94*	4	5	4	-2	11
COC(=O)c1ccc(C(=O)OC)c(NC(=O)CSc2nc(-c3ccco3)cc(C(F)(F)F)n2)c1	/	/	-22	/	/	-1	/	/
Cc1cc2c(nc1C)CCCN2Cc1ccccc1C(F)(F)F	/	/	/	/	/	-7	/	/
CCC(c1nnnn1-c1c(C)cccc1C)N1CCN(c2ccc(C(F)(F)F)cc2[N+](=O)[O-])CC1 (configuration not stated)	/	/	53	/	/	/	5	10
Cc1cc(C(=O)CSc2ccc(F)cc2)cc(C)c1OC(=S)N(C)C	2	-2	63	-21	-136	-1	43	9
CCCOc1ccc(S(=O)(=O)NCc2ccc(OC)cc2)cc1	1	1	50	-2	1	0	63	49
OC(Cc1ccnc2ccccc12)C(Cl)(Cl)Cl (configuration not stated)	/	/	69	/	/	-6	59	60
COc1ccc(/C=N\NC(=O)c2ccccc2Br)cc1COc1c(F)c(F)cc(F)c1F	0	-22	49	15	-22	3	35	51
CC(=O)N1c2ccc(S(=O)(=O)N3CCC(C(=O)Nc4cccc(C(F)(F)F)c4)CC3)cc2CC1C (configuration not stated)	-1	0	59	17	-23	-9	61	44
COc1ccc(-c2ccc(C(=O)NCc3ccc(F)c(F)c3)c3occc23)c(C)c1	/	/	-8	/	/	-3	/	/
COc1ccccc1/C=C/CN1CCC(n2nccc2NC(=O)CCc2ccccc2)CC1	-4	1	65	21	1	-10	56	51
O=S(=O)(Nc1nc(-c2ccccc2)cs1)c1cc(Cl)ccc1Cl	3	12	57	9	8	-9	57	42
CCN(CC)S(=O)(=O)c1cccc(NC(=O)Nc2cccc(C(F)(F)F)c2)c1	-1	7	75*	16	-40	-6	65	53
O=C(c1ccc2c3n(nc2c1)-c1ccc(Cl)cc1CO3)N1CCCCC1	0	-3	-88	-89	-74	-2	/	/
SMILES	NR2E3 ag-1	JMJD2C inh	NR2E3 ag-2	Jurkat NFkB inh	697 NFkB inh	GalR3 antagonist	NR2E3 ag conf	VP16 counter
O=C(N[C@H](C(=O)N1CCC[C@H]1C(=O)NC1CCCC1)c1ccccc1)C1CC1	/	/	/	/	/	-7	/	/
O=S(=O)(c1cccs1)N1CCC(CO)(Cc2ccc(Cl)cc2)CC1	0	-18	4	12	4	2	/	/
CN(CCOc1ccc(Cl)cc1)C(=O)c1cccc(S(=O)(=O)N2CCN(c3ccc(F)cc3)CC2)c1	/	/	96*	/	/	/	94*	82*
CCCc1ccc(-c2ccc(/C=C/C(=O)O)cc2)nc1	-1	6	75*	/	/	-1	85*	61
O=c1[nH]c(Nc2ccccc2)cc2cc(Br)ccc12	18	-7	-73	-8	15	-7	/	/
CC(=O)N1CCc2c(sc(NC(=O)c3ccc([N+](=O)[O-])o3)c2C(N)=O)C1	/	/	79*	/	/	2	15	26
O=C(N/N=C/C(Br)=C/c1ccccc1)c1ccncc1	-6	3	-2	21	-71	-2	/	/
CNc1sc(C(=O)c2cccs2)c(N)c1-c1nc2ccccc2s1	7	2	51	-6	-37	-5	-16	-40
COc1ccc(Cl)cc1CNC[C@H]1O[C@@H](n2cnc3c(=O)[nH]c(N)nc32)[C@H](O)[C@@H]1O	/	/	-25	/	/	1	/	/
CSc1nsc(SCC(=O)Nc2nc3ccc(C)cc3s2)n1	2	-7	61	5	-19	-2	45	32
Cc1ccc(S(=O)(=O)N2CCC(=O)N(CCOCc3ccc(C(F)(F)F)cc3)CC2)cc1	2	-1	81*	27	-24	9	88*	71*
CC12CCC(C(=O)N(CSC(=S)N/N=C\c3ccccc3O)C1=O)C2(C)C (configuration not stated)	4	10	91*	3	-19	3	-8	-38
Cc1ccc(S(=O)(=O)N(C(=O)c2ccncc2)c2ccc(OC(=O)c3ccncc3)c3ccccc23)c(C)c1	1	10	-27	14	-11	/	/	/
CC(C)CC[n+]1ccn(-c2nc3ccccc3nc2[N-]S(=O)(=O)c2ccccc2)c1	-2	-1	-4	1	3	3	/	/
O=C(C1CC=CCC1)N1CCN(C(=O)C2CC=CCC2)CC1 (configuration not stated)	1	-25	3	2	-13	1	/	/
COc1ccc(N2C(=O)CC(NCc3ccncc3)C2=O)cc1 (configuration not stated)	3	-4	-1	5	9	7	/	/
Cc1cccc(NC(=S)N/N=C(\c2ccccc2)C(C)C)c1	4	-1	65	-11	-10	-5	20	-50
